# Results filed as inconclusive are left out. The source made the active and inactive calls.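 The calls were made as follows: active = compounds lowering viability signal with fitted half-maximal potency within ten times the top dose, in every repeat run; inconclusive = repeat runs disagree, or weak flat or poorly fitted curves; inactive = every run inactive, including flat or rising signals.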
# Test system: not listed separately
# Experiment: viability loss in HMLE_shECad cells, dose response, cell-based, CellTiter-Glo luminescence, powder samples, set 4 (AID 504449)
# Conditions: HMLE_shECad breast CSC viability, CellTiter-Glo, 72 h; at 30 µM (top of the series)
# In short: (§1)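 System: HMLE_shECad cells, E-cadherin knockdown, EMT-induced breast cancer stem cell model; quantity: 2000 cells/well; incubation: ≥4 h cell settling at 37 °C, ~70-74 h compound exposure; signal: CellTiter-Glo luminescence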
row,Compound,"activity change, negative = inhibition"
1,O=C(NC1=NCCS1)/C(F)=C/c1ccccc1,10.8% (inactive)
2,COc1ccccc1OCC(=O)N/N=C/c1ccc[nH]1,9.18% (inactive)
3,Cc1csc(NC(=O)c2ccc(CO)o2)n1,-1.83% (inactive)
4,O=C(N/N=C/c1ccn[nH]1)c1cc2ccccc2o1,26.2% (inactive)
5,CC(C)c1ccc(/C=C/C(=O)NCc2ccccc2)cc1,-6.44% (inactive)
6,COc1cccc(/C=C/C(=O)NC2=NCCS2)c1,-21% (inactive)
7,C(=C\c1ccccc1)/CNC1=NCCS1,10.6% (inactive)
8,C/C(=C\c1ccccc1)C(=O)NC1=NCCS1,8.28% (inactive)
9,O=C(Nc1ccccn1)c1ccc(COc2ccccc2)o1,-28.5% (inactive)
10,O=C(Nc1nccs1)c1ccc(COc2ccccc2)o1,6.69% (inactive)
11,CC(C)c1ccc(/C=C/C(=O)N2CCOCC2)cc1,17.8% (inactive)
12,Cn1ccnc1NC(=O)c1ccc(COc2ccccc2)o1,-15.5% (inactive)
13,O=C(COc1c(Cl)cc(Cl)cc1Cl)N/N=C/c1ccn[nH]1,6.67% (inactive)
14,O=C(/C=C/c1ccc(C(F)(F)F)cc1)NC1=NCCS1,-1.72% (inactive)
15,Cc1cc(C)c(/C=N/NC(=O)COc2c(Cl)cc(Cl)cc2Cl)[nH]1,-14.5% (inactive)
16,Cc1ccc2cc(C(=O)NC3=NCCS3)n(C)c2c1,-17.3% (inactive)
17,O=S(=O)(/C=C/c1ccccc1)NC1=NCCS1,14.4% (inactive)
18,O=C(c1ccc(COc2ccccc2)o1)N1CCOCC1,2% (inactive)
19,O=C(COc1ccc(Cl)cc1Cl)N/N=C/c1ccn[nH]1,1.84% (inactive)

# Test system: HMLE_shECad breast CSC viability, CellTiter-Glo, 72 h
# Experiment: as above
# Conditions: not given
# In short: as §1
row,Compound,AC50
1,Cc1csc(NC(=O)c2ccc(COc3ccc(OC(F)(F)F)cc3)o2)n1,3.16 µM
2,Cc1csc(NC(=O)c2ccc(COc3ccc(C(F)(F)F)cc3)o2)n1,2.01 µM
3,CC(C)c1ccc(/C=C/C(=O)N(C)Cc2ccccc2)cc1,19.2 µM
4,Cc1csc(NC(=O)c2ccc(COc3ccccc3Cl)o2)n1,0.045 µM
5,CC(C)(C)c1ccc(C2CC2C(=O)N/N=C/c2ccc[nH]2)cc1 (stereo not given),0.787 µM
6,CC(C)c1ccc(/C=C/C(=O)Nc2nncs2)cc1,13.6 µM
7,O=C(N/N=C/c1ccc[nH]1)C1COc2cc3ccccc3cc2O1 (stereo not given),4.2 µM
8,COc1ccc(OCc2ccc(C(=O)Nc3nc(C)cs3)o2)cc1,29.4 µM
9,Cc1ccc(C)c(OCC(=O)N/N=C/c2ccc[nH]2)c1,9.05 µM
10,Cc1csc(NC(=O)c2ccc(COc3ccc(C#N)cc3)o2)n1,11.5 µM
11,Cc1csc(NC(=O)c2ccc(COc3ccccc3C(F)(F)F)o2)n1,0.065 µM
12,O=C(COc1ccc(Br)cc1)N/N=C/c1ccc[nH]1,15.3 µM
13,O=C(COc1ccc2ccccc2c1Br)N/N=C/c1ccc[nH]1,1.11 µM
14,Cc1csc(NC(=O)c2ccc(COc3ccccc3OC(F)(F)F)o2)n1,0.24 µM
15,Cc1cccc(OCC(=O)N/N=C/c2ccc[nH]2)c1C,24.6 µM
16,Cc1csc(NC(=O)c2ccc(COc3cccc(OC(F)(F)F)c3)o2)n1,0.439 µM
17,Cc1csc(NC(=O)c2ccc(COc3cccc(C#N)c3)o2)n1,2.07 µM
18,CC(C)c1ccc(/C=C/C(=O)Nc2nccn2C)cc1,4.65 µM

row,Compound,AC50
1,COc1ccccc1OCc1ccc(C(=O)Nc2nc(C)cs2)o1,1.63 µM
2,Cc1csc(NC(=O)c2ccc(COc3ccccc3F)o2)n1,0.019 µM
3,CC(C)c1ccc(/C=C/C(=O)Nc2ccccn2)cc1,25.5 µM
4,Cc1csc(NC(=O)c2ccc(COc3ccc(Cl)cc3)o2)n1,2.82 µM
5,Cc1csc(NC(=O)c2ccc(COc3cccc(F)c3)o2)n1,10.1 µM
6,O=C(/C=C/c1cccc(Cl)c1)NC1=NCCS1,15 µM
7,O=C(COc1ccc(Cl)cc1Br)N/N=C/c1ccc[nH]1,3.16 µM
8,COc1cccc(OCc2ccc(C(=O)Nc3nc(C)cs3)o2)c1,0.081 µM
9,O=C(Nc1nc2cccc(Cl)c2s1)c1ccc(COc2ccccc2)o1,4.49 µM
10,Cc1csc(NC(=O)c2ccc(COc3cccc(Cl)c3)o2)n1,0.572 µM
11,Cc1csc(NC(=O)c2ccc(COc3cccc(C(F)(F)F)c3)o2)n1,1.57 µM
12,O=C(N/N=C/c1ccc[nH]1)C1CC1c1ccccc1 (stereo not given),12.9 µM
13,Cc1csc(NC(=O)c2ccc(COc3ccc(F)cc3)o2)n1,5.65 µM
14,CC(C)c1ccc(/C=C/C(=O)Nc2nccs2)cc1,3.54 µM
15,Cc1csc(NC(=O)c2ccc(COc3ccccc3C#N)o2)n1,0.917 µM
16,Cc1ccc(/C=C/C(=O)NC2=NCCS2)cc1,16 µM
17,CC[C@@H](C(=O)O)C1CC[C@H](C)C([C@@H](C)[C@H](O)[C@H](C)C(=O)[C@H](CC)C2O[C@]3(C=C[C@@H](O)[C@]4(CC[C@@](C)(C5CC[C@](O)(CC)[C@H](C)O5)O4)O3)[C@H](C)C[C@@H]2C)O1 (stereo not given in full),0.01 µM
18,O=C(CSc1cc(Cl)ccc1Cl)N/N=C/c1ccc[nH]1,2.27 µM

# Source: PubChem BioAssay AID504449 (Broad Institute, 2011)
